Test results taken from ChEMBL document CHEMBL1151815, “Amides and benzenoids from Zanthoxylum ailanthoides with inhibitory activity on superoxide generation and elastase release by neutrophils” (J Nat Prod, 2009).
Converted amounts (≈) assume the structure as drawn.

Assay: Antiinflammatory activity against human neutrophils assessed as inhibition of fMLP/CB-induced superoxide anion generation
Assay type: functional, cell-based
Settings: Neutrophil
In short: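 Neutrophils (6 × 10^5/mL, dextran/Ficoll-isolated from healthy adults) with 0.5 mg/mL ferricytochrome c and 1 mM Ca2+, 2 min at 37 °C, compound or DMSO 5 min, cytochalasin B (1 µg/mL) 3 min, then fMLP 100 nM 10 min. SOD-inhibitable (100 U/mL) cytochrome c reduction at 550 nm, extinction coefficient 21.1/mM/10 mm; n = 4, mean ± SEM.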

Row | SMILES | IC50 [µg/mL]
1 | c1cc2c(cc1[C@H]1OC[C@H]3[C@@H]1CO[C@@H]3c1ccc3c(c1)OCO3)OCO2 [SESAMIN] | 4.3 (≈ 12.1 µM)
2 | c1ccc2c(c1)[I+]c1ccccc1-2 [DIPHENYLENEIODONIUM] | 0.54
3 | COc1ccc(CCN(C)C(=O)c2ccccc2)cc1 | 8.49 (≈ 31.5 µM)
4 | CC1(C)C=Cc2cc3ccc(=O)oc3cc2O1 [XANTHYLETIN] | 4.1 (≈ 18 µM)

Results, then the molecule that gave them:

Row | IC50 [µg/mL] | SMILES
5 | 7.17 (≈ 31.3 µM) | COc1c2ccoc2nc2c(OC)cccc12 [GAMMA-FAGARINE]
6 | 5.34 (≈ 16.8 µM) | COc1cc(C(=O)C(CO)c2ccc(O)c(OC)c2)ccc1O (configuration not stated) [EVOFOLIN B]
7 | 0.6 (≈ 1.69 µM) | O=C1OC[C@H](Cc2ccc3c(c2)OCO3)[C@H]1Cc1ccc2c(c1)OCO2 [HINOKININ]
8 | 4.2 (≈ 21.5 µM) | CC(=O)/C=C/C=C/C(=O)NCC(C)C
9 | 8.25 (≈ 40 µM) | COc1cc2ccc(=O)oc2cc1OC [SCOPARONE]
10 | 1.29 (≈ 4.04 µM) | COc1c(O)ccc2c1cnc1c3cc4c(cc3ccc21)OCO4 [DECARINE]
11 | 3.71 (≈ 11.9 µM) | COc1ccc(CCN(C)C(=O)/C=C/c2ccc(O)cc2)cc1 [AILANTHAMIDE]

Assay: Antiinflammatory activity against human neutrophils assessed as inhibition of fMLP/CB-induced elastase release
Assay type: functional, cell-based
Settings: Neutrophil
In short: (§1)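 Human neutrophils from healthy adult volunteers' venous blood, isolated by dextran sedimentation, Ficoll Hypaque gradient and hypotonic erythrocyte lysis, held in Ca2+-free HBSS pH 7.4 at 4 °C. Cells (6 × 10^5/mL) with MeO-Suc-Ala-Ala-Pro-Val-p-nitroanilide (100 µM) equilibrated 2 min at 37 °C, compound 5 min, then fMLP (100 nM)/cytochalasin B (0.5 µg/mL). A405 monitored continuously; n = 4, mean ± SEM.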

Row | SMILES | IC50 [µg/mL]
12 | c1cc2c(cc1[C@H]1OC[C@H]3[C@@H]1CO[C@@H]3c1ccc3c(c1)OCO3)OCO2 [SESAMIN] | 1.38 (≈ 3.89 µM)
13 | COc1ccc(CCN(C)C(=O)c2ccccc2)cc1 | 7.48 (≈ 27.8 µM)
14 | O=S(=O)(F)Cc1ccccc1 [PHENYLMETHYLSULFONYLFLUORIDE] | 35.2 (≈ 202 µM)
15 | CC1(C)C=Cc2cc3ccc(=O)oc3cc2O1 [XANTHYLETIN] | 5.53 (≈ 24.2 µM)

More lines, now with the values ahead:

Row | IC50 [µg/mL] | SMILES
16 | 6.15 (≈ 19.3 µM) | COc1cc(C(=O)C(CO)c2ccc(O)c(OC)c2)ccc1O (configuration not stated) [EVOFOLIN B]
17 | 6.2 (≈ 31.8 µM) | CC(=O)/C=C/C=C/C(=O)NCC(C)C
18 | 1.94 (≈ 6.08 µM) | COc1c(O)ccc2c1cnc1c3cc4c(cc3ccc21)OCO4 [DECARINE]
19 | 4.23 (≈ 13.6 µM) | COc1ccc(CCN(C)C(=O)/C=C/c2ccc(O)cc2)cc1 [AILANTHAMIDE]

Assay: Antiinflammatory activity against human neutrophils assessed as inhibition of fMLP/CB-induced elastase release at 10 ug/ml
Assay type: functional
Settings: Neutrophil
In short: as §1

Row | SMILES | inhibition at 10 µg/mL [%]
20 | COc1c2ccoc2nc2c(OC)cccc12 [GAMMA-FAGARINE] | 19.1
21 | O=C1OC[C@H](Cc2ccc3c(c2)OCO3)[C@H]1Cc1ccc2c(c1)OCO2 [HINOKININ] | 24.7
22 | COc1cc2ccc(=O)oc2cc1OC [SCOPARONE] | 43.1
